Values joined by “and” are separate entries in the source; they are usually repeats but may differ in a detail not shown here. Identical values can stand only once. * marks the point of attachment. CH2Cl = ClC*
Tests used:
Prp [1] = target: T1, Prp (Staphylococcus aureus, UniProt Q2FXS9); assay: Fluorogenic peptide cleavage assay, Michaelis-Menten kinetics of wild-type Prp; format: biochemical; settings: pH 7.0
Prp [2] = target: T1, Prp; assay: Reaction of Prp with Ellman's reagent under non-denaturing conditions
Prp [3] = target: T1, Prp; assay: Inhibition of Prp by chloromethylketone-containing substrate peptide; format: biochemical
Outline: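 Recombinant S. aureus Prp was purified on Ni-NTA, with the His6-SUMO tag removed by Ulp1. It was tested in a fluorogenic peptide cleavage assay in 50 mM sodium phosphate pH 7.0 with 1.5 mM DTT, 2.35 mM EDTA and 2.53% DMSO (final). Fluorescence (ex 325/em 414 nm) was read every 8 s for 10 min at ambient temperature. Percent inhibition was taken from initial velocities relative to a no-inhibitor control.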

T1 sequence (Q2FXS9 whole entry): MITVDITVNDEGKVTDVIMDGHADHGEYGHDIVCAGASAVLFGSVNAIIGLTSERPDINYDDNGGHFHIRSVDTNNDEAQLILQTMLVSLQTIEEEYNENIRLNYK

## 2-aminobenzoic acid-KLNLQFFASKK-dinitrophenol [fluorogenic substrate]
Prp [1]; ET constrained to 42.765 nM active sites (2 per dimer)
  turnover number (kcat): 0.0458 ± 0.0014 s⁻¹ and 0.05 ± 0.00 s⁻¹
Prp [1]
  specificity constant (kcat/Km): 251100 ± 39300 M⁻¹ s⁻¹ and 250000 ± 40000 M⁻¹ s⁻¹

## O=C(O)c1cc(SSc2ccc([N+](=O)[O-])c(C(=O)O)c2)ccc1[N+](=O)[O-] [Ellman’s reagent, 5,5′-dithiobis(2-nitrobenzoic acid)]
Prp [2]
  reaction with Prp (qualitative): readily reacts

## Ac-KLNLQFF-CH2Cl
Prp [3]
  inhibition of Prp (qualitative): inhibited

— article PMC5397363 (Molecular microbiology, 2017)
